By IC50 is commonly meant the concentration that inhibits the measured activity by half. A high value points to weaker potency. As a reminder, the inhibition is the drop in the measured response relative to a control, in per cent. High values mean a strong effect, low ones a weak effect.

Series [1] has as its target T1, Acetylcholinesterase (Homo sapiens, UniProt P22303). Put plainly: Inhibition of human acetylcholinesterase using […] as substrate preincubated for 30 mins followed by substrate addition measured after 2.5 mins by Ellman's spectrophotometric method. In short, it runs like this: (§1)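 Ellman assay at 25 °C in phosphate buffer pH 8.0. Enzyme (AChE from human erythrocytes, BChE from equine or human serum; 2.5 units/mL stock with 2 mg/mL BSA) and DTNB (0.3 mM in assay) preincubated with compound from ethanol stocks (1 nM−1 mM in assay). Ethanol control, triplicates, IC50 from activity vs log concentration.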
For orientation: DTNB colorimetry detects thiols as they appear.

The target in series [2] is T2, Cholinesterase (Equus caballus, UniProt P81908). Put plainly: Inhibition of equine serum butyrylcholinesterase using […] as substrate preincubated for 30 mins followed by substrate addition measured after 2.5 mins by Ellman's spectrophotometric method. The procedure, abridged: as §1
In series [3] the target is T1, Acetylcholinesterase. Nature of the series: Inhibition of human acetylcholinesterase using […] as substrate preincubated for 4.5 mins followed by substrate addition measured after 2.5 mins by Ellman's spectrophotometric method. The procedure, abridged:
(§2)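 Ellman assay at 25 °C in phosphate buffer pH 8.0. Enzyme (AChE from human erythrocytes, BChE from equine or human serum; 2.5 units/mL stock with 2 mg/mL BSA) and DTNB (0.3 mM in assay) preincubated with compound from ethanol stocks (1 nM−1 mM in assay). Acetyl- or butyrylthiocholine added (452 μM in assay), absorbance at 412 nm after 2.5 min. Ethanol control, triplicates, IC50 from activity vs log concentration.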

In series [4] the target is T2, Cholinesterase. Put plainly: Inhibition of equine serum butyrylcholinesterase using […] as substrate preincubated for 4.5 mins followed by substrate addition measured after 2.5 mins by Ellman's spectrophotometric method. The procedure, abridged:
as §2

The test system of series [5] is HT-22. Put plainly: Neuroprotective activity against glutamate-induced oxycytotic cell death in mouse HT22 cells assessed as cell viability at 25 uM after 24 hrs by MTT assay. It is filed as functional, cell-based. The procedure, abridged:
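Murine hippocampal HT-22 cells in high-glucose DMEM with 10% heat-inactivated FCS, 37 °C, 5% CO2. MTT (4 mg/mL in PBS, diluted 1:10 in medium) for 3 h, lysis in 10% SDS pH 4.1, absorbance 560 nm; viability as % of untreated cells.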

Series [6] can be described thus: Neurotoxicity against mouse HT22 cells assessed as cell viability at 1 and 5 uM after 24 hrs by MTT assay. The format is toxicity, cell-based. The following applies: ht-22, 24 h. The procedure, abridged:
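HT-22 murine hippocampal cells grown in high-glucose DMEM plus 10% heat-inactivated FCS at 37 °C, 5% CO2. After 24 h culture in plates, treated 24 h with compound (DMSO ≤0.1% final) without glutamate. Viability read by MTT (3 h), SDS lysis buffer pH 4.1, absorbance at 560 nm, given as percent of untreated control.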
On the technique in general: Tetrazolium dyes change colour on reduction, which living cells bring about.

The test system of series [7] is HT-22. Nature of the series: Neuroprotective activity against glutamate-induced oxycytotic cell death in mouse HT22 cells assessed as cell viability at 5 uM after 24 hrs by MTT assay. It is filed as functional, cell-based. The procedure, abridged: (§3)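 Murine hippocampal HT-22 cells in high-glucose DMEM with 10% heat-inactivated FCS, 37 °C, 5% CO2. […] MTT (4 mg/mL in PBS, diluted 1:10 in medium) for 3 h, lysis in 10% SDS pH 4.1, absorbance 560 nm; viability as % of untreated cells.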

Series [8] in a line: Antioxidant activity assessed as trolox equivalents of AAPH radical scavenging activity preincubated for 15 mins followed by AAPH addition measured every 60 secs for 90 mins by ORAC assay. The format is physicochemical. The settings on record: 1.5 h. In short, it runs like this:
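ORAC-FL: compound (1−5 μM) with fluorescein (300 nM final) in 75 mM phosphate buffer pH 7.4, 15 min at 37 °C, then AAPH (12 mM final). Fluorescence read every 60 s for 90 min (ex 485/em 535 nm). […] Samples in quadruplicate, ≥4 independent runs.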

In series [9] the target is T1, Acetylcholinesterase. Put plainly: Inhibition of human acetylcholinesterase using […] as substrate at 10 uM preincubated for 4.5 mins followed by substrate addition measured after 2.5 mins by Ellman's spectrophotometric method.
A short description of series [10]: Neurotoxicity against mouse HT22 cells assessed as cell viability up to 10 uM after 24 hrs by MTT assay. The format is toxicity, cell-based, HT-22. The settings on record: read-out: Activity. In short, it runs like this:
(§4)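 Murine hippocampal HT-22 cells in high-glucose DMEM with 10% heat-inactivated FCS, 37 °C, 5% CO2. […] MTT 3 h, SDS lysis, absorbance at 560 nm, viability as % of untreated cells.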

A short description of series [11]: Neurotoxicity against mouse HT22 cells assessed as decrease in cell viability at 25 uM after 24 hrs by MTT assay. The format is toxicity, cell-based. The following applies: ht-22, 24 h. The procedure, abridged: as §4
Series [12] has as its system HT-22. Nature of the series: Neuroprotective activity against glutamate-induced oxycytotic cell death in mouse HT22 cells assessed as cell viability at 5 to 25 uM after 24 hrs by MTT assay. The format is functional, cell-based. The procedure, abridged:
as §4

Series [13] has as its target T1, Acetylcholinesterase. Put plainly: Inhibition of human acetylcholinesterase using […] as substrate at 50 uM preincubated for 4.5 mins followed by substrate addition measured after 2.5 mins by Ellman's spectrophotometric method.
For series [14], the target named is Cholinesterase (Equus caballus) (UniProt P81908). Nature of the series: Pseudo-irreversible inhibition of equine serum butyrylcholinesterase assessed as carbamoylation rate of inhibitor from reversible enzyme inhibitor complex to carbamoylated enzyme using p-nitrophenyl butyrate as substrate preincubated for 5 to 40 mins followed by substrate addition by double reciprocal plot analysis.

The target of series [15] is T1, Acetylcholinesterase. Put plainly: Inhibition of human acetylcholinesterase using […] as substrate at 100 uM preincubated for 4.5 mins followed by substrate addition measured after 2.5 mins by Ellman's spectrophotometric method.
The target in series [16] is Cholinesterase (Equus caballus) (UniProt P81908). Nature of the series: Pseudo-irreversible inhibition of equine serum butyrylcholinesterase assessed as decarbamoylation rate using […] as substrate preincubated for 1 hr followed by 1000 fold dilution. The procedure, abridged:
(§5)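 Enzyme incubated 1 h with inhibitor at a fully inhibiting concentration, then diluted 1:1000 in assay buffer. Activity measured by Ellman assay at various times after dilution, with uninhibited enzyme treated the same way as control. First-order fit of activity recovery gives k4.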

For series [17] the target is unchanged. Nature of the series: Pseudo-irreversible inhibition of equine serum butyrylcholinesterase assessed as apparent affinity between enzyme and inhibitor at equilibrium state using p-nitrophenyl butyrate as substrate preincubated for 5 to 40 mins followed by substrate addition by double reciprocal plot analysis.
For series [18] the target is unchanged. Nature of the series: Pseudo-irreversible inhibition of equine serum butyrylcholinesterase assessed as half life for carbamoylated enzyme using […] as substrate preincubated for 1 hr followed by 1000 fold dilution. The procedure, abridged: as §5
Series [19] has the same target. Nature of the series: Pseudo-irreversible inhibition of equine serum butyrylcholinesterase assessed as ratio of carbamoylation rate of inhibitor to apparent affinity between enzyme and inhibitor at equilibrium state using p-nitrophenyl butyrate as substrate preincubated for 5 to 40 mins followed by substrate addition by double reciprocal plot analysis.
Series [20] relates to HT-22. Nature of the series: Neuroprotective activity against glutamate-induced oxycytotic cell death in mouse HT22 cells assessed as cell viability at 1 uM after 24 hrs by MTT assay. It is filed as functional, cell-based. In short, it runs like this:
as §3

The target in series [21] is Cholinesterase (Homo sapiens, UniProt P06276). Nature of the series: Inhibition of human butyrylcholinesterase using […] as substrate preincubated for 30 mins followed by substrate addition measured after 2.5 mins by Ellman's spectrophotometric method. In short, it runs like this: as §2

The source made the active and inactive calls. No cut-off for these calls is given here. Bounds are passed on as bounds.

T1 sequence (P22303 whole entry): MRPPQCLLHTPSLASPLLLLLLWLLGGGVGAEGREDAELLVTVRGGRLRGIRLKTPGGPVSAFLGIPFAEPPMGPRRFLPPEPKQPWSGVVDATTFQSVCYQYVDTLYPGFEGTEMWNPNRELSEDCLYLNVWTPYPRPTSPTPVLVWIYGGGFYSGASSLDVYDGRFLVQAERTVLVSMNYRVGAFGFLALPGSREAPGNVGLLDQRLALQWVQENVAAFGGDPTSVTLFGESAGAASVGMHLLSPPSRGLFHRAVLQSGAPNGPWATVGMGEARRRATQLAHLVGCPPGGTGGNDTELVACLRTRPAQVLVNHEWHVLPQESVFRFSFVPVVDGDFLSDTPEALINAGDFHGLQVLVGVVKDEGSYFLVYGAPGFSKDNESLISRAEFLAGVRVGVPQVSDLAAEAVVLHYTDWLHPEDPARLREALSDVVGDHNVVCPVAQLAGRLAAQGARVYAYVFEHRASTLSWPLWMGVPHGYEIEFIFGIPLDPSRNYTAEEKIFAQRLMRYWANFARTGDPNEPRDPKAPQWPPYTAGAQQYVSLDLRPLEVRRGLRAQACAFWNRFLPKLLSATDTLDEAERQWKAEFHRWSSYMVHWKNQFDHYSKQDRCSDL
Chain of Cholinesterase (Equus caballus) (P81908 whole entry): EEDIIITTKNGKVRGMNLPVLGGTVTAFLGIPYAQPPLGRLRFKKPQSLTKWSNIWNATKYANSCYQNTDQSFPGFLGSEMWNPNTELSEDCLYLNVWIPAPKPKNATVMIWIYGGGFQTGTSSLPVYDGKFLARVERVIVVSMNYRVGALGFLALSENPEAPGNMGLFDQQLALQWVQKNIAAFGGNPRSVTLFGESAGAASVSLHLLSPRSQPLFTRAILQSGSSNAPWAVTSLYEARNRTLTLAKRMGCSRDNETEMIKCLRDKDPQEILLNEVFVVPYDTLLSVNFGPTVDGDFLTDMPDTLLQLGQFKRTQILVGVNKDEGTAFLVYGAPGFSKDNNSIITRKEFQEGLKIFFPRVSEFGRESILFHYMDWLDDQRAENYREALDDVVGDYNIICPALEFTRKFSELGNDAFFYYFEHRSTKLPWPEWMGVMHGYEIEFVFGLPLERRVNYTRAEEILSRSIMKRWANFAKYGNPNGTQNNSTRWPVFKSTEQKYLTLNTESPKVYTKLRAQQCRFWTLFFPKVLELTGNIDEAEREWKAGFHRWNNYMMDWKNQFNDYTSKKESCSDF
T2 sequence (P81908 whole entry): as above
Chain of Cholinesterase (Homo sapiens, UniProt P06276) (P06276 whole entry): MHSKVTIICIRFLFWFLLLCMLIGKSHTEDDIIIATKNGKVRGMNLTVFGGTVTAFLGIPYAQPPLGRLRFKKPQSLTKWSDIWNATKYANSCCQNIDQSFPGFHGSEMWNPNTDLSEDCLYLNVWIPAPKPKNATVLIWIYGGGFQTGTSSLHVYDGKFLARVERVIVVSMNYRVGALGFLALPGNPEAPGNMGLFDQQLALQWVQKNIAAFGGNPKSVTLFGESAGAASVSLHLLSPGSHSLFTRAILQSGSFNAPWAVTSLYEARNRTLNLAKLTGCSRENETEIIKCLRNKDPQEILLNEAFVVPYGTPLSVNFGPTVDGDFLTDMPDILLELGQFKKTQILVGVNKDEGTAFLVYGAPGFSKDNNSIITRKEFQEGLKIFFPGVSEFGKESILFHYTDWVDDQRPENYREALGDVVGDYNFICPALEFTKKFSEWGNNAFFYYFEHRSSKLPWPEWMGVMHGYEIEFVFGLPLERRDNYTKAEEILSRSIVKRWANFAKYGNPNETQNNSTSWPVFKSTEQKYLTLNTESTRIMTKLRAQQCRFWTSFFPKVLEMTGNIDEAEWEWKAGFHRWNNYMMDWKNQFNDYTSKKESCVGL

On to `CCCCCCCNC(=O)Oc1ccc2c(c1)CN(C)C(c1cc[nH]c1)N2C` (configuration not stated), for which the values for the IC50 against Acetylcholinesterase [1] and against Cholinesterase [2] were 852 nM and 23 nM, respectively.

`COc1ccc(C2N(C)Cc3cc(O)ccc3N2C)cc1` (configuration not stated): the values for the IC50 against Acetylcholinesterase [3] and at Cholinesterase [4] were 104000 nM and 39500 nM, respectively. The outcome in the series with HT-22 [5] was inactive. For the same molecule, the results for the Activity entry in [6] and in [8] were “Non-toxic” and 3.7 equiv, respectively. Moreover, the outcome with HT-22 [7] was Active.

On to `CCCCCCCNC(=O)Oc1ccc2c(c1)CN(Cc1ccccc1)C(c1ccccc1)N2C` (configuration not stated), for which the inhibition at Acetylcholinesterase [9] was determined as 17%. In series [10], the viability at 24 h was more than 80%. In addition, the figures for the Activity in series [8] and in [11] were 1.7 equiv and “Non-toxic”, respectively. Also, inhibition against Cholinesterase [2] was half-maximal at 34 nM (IC50). Besides, in the series with HT-22 [12], the result was Active.

`CN1Cc2cc(O)ccc2N(C)C1c1ccc2ccccc2c1` (configuration not stated): at Cholinesterase [4], the IC50 was found to be 16500 nM. For the same molecule, the inhibition at Acetylcholinesterase [13] amounted to 9%.

As to `CCCCCCCNC(=O)Oc1ccc2c(c1)CN(C)C(c1ccccc1)N2C` (configuration not stated), the K in [14] is 0.13 min⁻¹; in series [16], 0.14 h⁻¹; in series [17], 226 nM. The inhibition at Acetylcholinesterase [15] was found to be 4%. The viability at 24 h in series [10] is more than 80%. Moreover, in series [18], the T1/2 was 5 h. Further, the Activity in [8] came to 0.2 equiv. On Cholinesterase [2], this molecule displayed an IC50 of 106 nM. Besides, the result with HT-22 [12] was Active. Besides, the Ratio in series [19] amounted to 0.57 µM⁻¹ min⁻¹.

Consider `CN1c2ccc(O)cc2CN(Cc2ccccc2)C1c1ccccc1` (configuration not stated), for which half-maximal inhibition against Cholinesterase [4] (IC50) was put at 14800 nM. Also, the outcome with HT-22 [5] was inactive. In addition, the Activity entry in [6] is on record as “Non-toxic”; in series [8] it was 3.9 equiv. The result with HT-22 [7] and with HT-22 [20] was Active. The inhibition on Acetylcholinesterase [13] was found to be 16%.

In the case of `CCCCCCCNC(=O)Oc1ccc2c(c1)CN(C)C(c1cccs1)N2C` (configuration not stated), the K stood at 0.14 min⁻¹ in series [14], 0.14 h⁻¹ in series [16] and 14.3 nM in [17]. On Acetylcholinesterase [15], this molecule showed an inhibition of 0%. In addition, the figures for the IC50 at Cholinesterase [21] and against Cholinesterase [2] were 13 nM and 14 nM, respectively. In addition, in series [10], the viability at 24 h was more than 80%. For the same molecule, the T1/2 in series [18] was 5 h. Moreover, the Activity in [8] was determined as 0.2 equiv. Further, the result in the series on HT-22 [12] was Active. Moreover, in series [19], the Ratio stood at 9.79 µM⁻¹ min⁻¹.

On to `CCCCCCCNC(=O)Oc1ccc2c(c1)CN(C)C(c1ccc(F)cc1)N2C` (configuration not stated), for which the IC50 on Acetylcholinesterase [1] is 1610 nM; against Cholinesterase [2] it was 44 nM. For the same molecule, the K came out at 0.14 min⁻¹ in [14] and 24.5 nM in [17]. For the same molecule, the Ratio in series [19] came to 5.71 µM⁻¹ min⁻¹.

Regarding `CNC(=O)Oc1ccc2c(c1)[C@]1(C)CCN(C)[C@@H]1N2C`, the K came out at 0.3 min⁻¹ in [14], 0.25 h⁻¹ in [16] and 280 nM in series [17].

Source of the values: ChEMBL document CHEMBL3785077 (J Med Chem, 2016).
